Test results: ChEMBL document CHEMBL4396871, “Leveraging a Low-Affinity Diazaspiro Orthosteric Fragment to Reduce Dopamine D3 Receptor (D3R) Ligand Promiscuity across Highly Conserved Aminergic G-Protein-Coupled Receptors (GPCRs)” (J Med Chem, 2019)
pEC50, pKi: −log10 of the molar value.

Legend:
[1] = target: 5-hydroxytryptamine receptor 2A (Homo sapiens, UniProt P28223); assay: Displacement of [3H]-ketanserin from 5HT2A receptor (unknown origin) measured after 90 mins by microbeta scintillation counting method
D(1B) dopamine receptor = D(1B) dopamine receptor (Homo sapiens, UniProt P21918); assay: Displacement of [3H]-SCH23390 from recombinant human D5 receptor transiently expressed in HEK cell membranes measured after 90 mins by microbeta scintillation counting method
Histamine H3 receptor [2] = target: T1, Histamine H3 receptor (Homo sapiens, UniProt Q9Y5N1); assay: Displacement of [3H]-alpha-methylhistamine from human histamine H3 receptor stably expressed in HEK Flp-In cells at 10 uM after 90 mins by microbeta scintillation counting method relative to control; assay type: cell-based
Method in brief: (§1)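 Primary screen at 10 μM compound, expressed as % receptor inhibition, from at least three experiments.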

[3] = target: Sodium-dependent serotonin transporter (Homo sapiens, UniProt P31645); assay: Displacement of [3H]-citalopram from recombinant human SERT stably expressed in HEK cells at 10 uM measured after 90 mins by microbeta scintillation counting method relative to control; assay type: cell-based; method in brief: as §1
D(4) dopamine receptor [4] = target: T2, D(4) dopamine receptor (Homo sapiens, UniProt P21917); assay: Displacement of [3H]N-methylspiperone from recombinant human D4 receptor stably expressed in HEK cell membranes measured after 90 mins by microbeta scintillation counting method
[5] = target: T3, Muscarinic acetylcholine receptor M3 (Homo sapiens, UniProt P20309); assay: Displacement of [3H]-QNB/[3H]-NMS from human muscarinic M3 receptor expressed in stable CHO cells at 10 uM after 90 mins by microbeta scintillation counting method relative to control; assay type: cell-based; method in brief: as §1
Target sequence in this assay (P20309 whole entry, looked up): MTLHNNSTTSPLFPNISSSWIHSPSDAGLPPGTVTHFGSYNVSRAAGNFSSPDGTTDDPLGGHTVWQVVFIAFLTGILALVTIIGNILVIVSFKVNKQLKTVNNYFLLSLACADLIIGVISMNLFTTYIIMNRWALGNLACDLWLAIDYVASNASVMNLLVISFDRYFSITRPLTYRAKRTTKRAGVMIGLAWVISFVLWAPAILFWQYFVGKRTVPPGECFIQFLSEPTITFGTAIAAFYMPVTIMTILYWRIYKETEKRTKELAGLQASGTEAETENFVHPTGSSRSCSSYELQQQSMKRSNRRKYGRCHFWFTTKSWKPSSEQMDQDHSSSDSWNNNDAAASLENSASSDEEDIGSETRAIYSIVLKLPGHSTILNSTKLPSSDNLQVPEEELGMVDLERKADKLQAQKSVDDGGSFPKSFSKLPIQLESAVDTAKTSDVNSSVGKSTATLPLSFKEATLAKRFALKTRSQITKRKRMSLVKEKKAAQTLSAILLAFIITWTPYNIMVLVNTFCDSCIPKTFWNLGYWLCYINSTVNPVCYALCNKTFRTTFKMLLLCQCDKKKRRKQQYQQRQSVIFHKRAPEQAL

D(4) dopamine receptor [6] = target: T2, D(4) dopamine receptor; assay: Agonist activity at recombinant human D4 receptor expressed in CHOK1 cells assessed as induction of beta arrestin2 recruitment measured after 30 mins by coelenterazine-based beta-galactosidase reporter gene assay; assay type: cell-based
[7] = target: Alpha-2A adrenergic receptor (Homo sapiens, UniProt P08913); assay: Displacement of [3H]-rauwolscine from recombinant human alpha2A adrenergic receptor stably expressed in MDCK cells at 10 uM measured after 90 mins by microbeta scintillation counting method relative to control; assay type: cell-based; conditions: probe [3H]-rauwolscine
D2 dopamine receptor = D2 dopamine receptor (Homo sapiens, UniProt P14416); assay: Displacement of [3H]N-methylspiperone from recombinant human D2 receptor stably expressed in fibroblast at 10 uM measured after 90 mins by microbeta scintillation counting method relative to control; conditions: fibroblasts stably expressing recombinant human D2 receptor, probe [3H]N-methylspiperone
[8] = target: T3, Muscarinic acetylcholine receptor M3; assay: Displacement of [3H]-QNB/[3H]-NMS from human muscarinic M3 receptor expressed in stable CHO cells after 90 mins by microbeta scintillation counting method; assay type: cell-based
Target sequence in this assay (P20309 whole entry): as the sequence (P20309 whole entry, looked up) above

Histamine H3 receptor [9] = target: T1, Histamine H3 receptor; assay: Displacement of [3H]-alpha-methylhistamine from human histamine H3 receptor stably expressed in HEK Flp-In cells after 90 mins by microbeta scintillation counting method; assay type: cell-based
[10] = target: D(4) dopamine receptor (Homo sapiens) (UniProt P21917); assay: Displacement of [3H]N-methylspiperone from recombinant human D4 receptor stably expressed in HEK cell membranes at 10 uM measured after 90 mins by microbeta scintillation counting method relative to control
[11] = target: Sodium-dependent noradrenaline transporter (Homo sapiens, UniProt P23975); assay: Displacement of [3H]-nisoxetine from recombinant human NET stably expressed in HEK cells measured after 90 mins by microbeta scintillation counting method; assay type: cell-based
Sequence of Sodium-dependent noradrenaline transporter (P23975 whole entry): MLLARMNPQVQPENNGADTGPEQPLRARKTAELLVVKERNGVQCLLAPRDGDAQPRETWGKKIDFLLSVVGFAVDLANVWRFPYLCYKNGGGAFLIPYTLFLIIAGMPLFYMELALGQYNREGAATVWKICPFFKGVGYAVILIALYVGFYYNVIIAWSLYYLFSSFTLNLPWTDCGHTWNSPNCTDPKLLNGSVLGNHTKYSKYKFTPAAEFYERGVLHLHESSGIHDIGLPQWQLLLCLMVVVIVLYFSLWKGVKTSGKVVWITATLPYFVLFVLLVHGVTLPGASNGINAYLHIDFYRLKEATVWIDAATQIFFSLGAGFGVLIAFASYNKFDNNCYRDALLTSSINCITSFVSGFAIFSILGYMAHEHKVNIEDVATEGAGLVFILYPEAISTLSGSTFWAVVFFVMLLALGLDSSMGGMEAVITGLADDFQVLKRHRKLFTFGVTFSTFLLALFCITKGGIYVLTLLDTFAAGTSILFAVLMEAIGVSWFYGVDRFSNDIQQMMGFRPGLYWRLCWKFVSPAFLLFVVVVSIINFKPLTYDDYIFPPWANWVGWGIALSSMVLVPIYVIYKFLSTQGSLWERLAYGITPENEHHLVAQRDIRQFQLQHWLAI

T2 sequence (P21917 whole entry): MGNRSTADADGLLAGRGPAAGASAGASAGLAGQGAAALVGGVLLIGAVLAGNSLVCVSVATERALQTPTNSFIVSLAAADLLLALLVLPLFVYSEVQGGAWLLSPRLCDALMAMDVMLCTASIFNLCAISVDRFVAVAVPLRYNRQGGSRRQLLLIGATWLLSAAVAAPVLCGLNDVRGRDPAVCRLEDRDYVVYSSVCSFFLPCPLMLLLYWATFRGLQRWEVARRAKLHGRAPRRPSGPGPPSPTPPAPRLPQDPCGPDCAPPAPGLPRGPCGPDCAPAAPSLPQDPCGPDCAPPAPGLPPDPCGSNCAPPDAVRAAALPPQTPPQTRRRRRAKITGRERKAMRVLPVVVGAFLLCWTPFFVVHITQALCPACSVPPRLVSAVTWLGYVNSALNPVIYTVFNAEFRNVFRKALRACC
T1 sequence (Q9Y5N1 whole entry): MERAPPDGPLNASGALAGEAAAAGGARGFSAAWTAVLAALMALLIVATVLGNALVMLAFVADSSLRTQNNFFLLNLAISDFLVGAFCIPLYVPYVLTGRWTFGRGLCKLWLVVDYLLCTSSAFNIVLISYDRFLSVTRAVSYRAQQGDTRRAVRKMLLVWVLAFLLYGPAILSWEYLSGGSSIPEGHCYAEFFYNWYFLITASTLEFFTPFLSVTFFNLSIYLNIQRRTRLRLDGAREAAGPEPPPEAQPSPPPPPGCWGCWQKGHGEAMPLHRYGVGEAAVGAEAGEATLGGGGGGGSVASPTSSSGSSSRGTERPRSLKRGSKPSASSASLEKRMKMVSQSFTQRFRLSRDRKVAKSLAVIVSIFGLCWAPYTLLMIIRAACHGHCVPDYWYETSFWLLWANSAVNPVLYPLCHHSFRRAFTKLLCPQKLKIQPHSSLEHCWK
Sequence of Alpha-2A adrenergic receptor (P08913 whole entry): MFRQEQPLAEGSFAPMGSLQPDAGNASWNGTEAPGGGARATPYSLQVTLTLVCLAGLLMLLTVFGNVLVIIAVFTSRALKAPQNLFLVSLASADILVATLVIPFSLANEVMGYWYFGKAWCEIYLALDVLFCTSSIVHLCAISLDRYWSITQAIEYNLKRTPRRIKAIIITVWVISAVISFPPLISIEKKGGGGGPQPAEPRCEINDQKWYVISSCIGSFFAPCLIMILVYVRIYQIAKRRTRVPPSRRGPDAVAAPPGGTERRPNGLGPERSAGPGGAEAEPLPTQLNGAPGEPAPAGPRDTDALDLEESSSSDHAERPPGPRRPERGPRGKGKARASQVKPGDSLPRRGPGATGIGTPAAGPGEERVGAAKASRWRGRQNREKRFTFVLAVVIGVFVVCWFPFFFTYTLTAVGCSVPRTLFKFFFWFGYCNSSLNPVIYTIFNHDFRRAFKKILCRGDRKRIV
Sequence of Sodium-dependent serotonin transporter (P31645 whole entry, looked up): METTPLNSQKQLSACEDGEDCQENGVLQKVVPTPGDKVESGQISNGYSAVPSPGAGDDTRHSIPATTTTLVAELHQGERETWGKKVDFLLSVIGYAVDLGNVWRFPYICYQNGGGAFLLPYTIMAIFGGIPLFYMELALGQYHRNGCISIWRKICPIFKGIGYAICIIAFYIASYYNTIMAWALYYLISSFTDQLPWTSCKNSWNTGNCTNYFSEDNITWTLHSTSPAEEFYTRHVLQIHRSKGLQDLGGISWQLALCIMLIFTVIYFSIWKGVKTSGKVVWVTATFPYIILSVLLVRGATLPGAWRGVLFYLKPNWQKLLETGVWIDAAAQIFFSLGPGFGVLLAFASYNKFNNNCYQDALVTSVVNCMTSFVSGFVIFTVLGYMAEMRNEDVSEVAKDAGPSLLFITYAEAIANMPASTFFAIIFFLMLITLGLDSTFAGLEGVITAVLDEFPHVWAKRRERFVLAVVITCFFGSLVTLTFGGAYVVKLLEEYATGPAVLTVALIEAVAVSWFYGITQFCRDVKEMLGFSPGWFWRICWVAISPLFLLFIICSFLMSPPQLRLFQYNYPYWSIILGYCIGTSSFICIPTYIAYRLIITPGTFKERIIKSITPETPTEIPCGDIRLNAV
Sequence of D(4) dopamine receptor (Homo sapiens) (P21917 whole entry): as the sequence (P21917 whole entry) above
Sequence of D2 dopamine receptor (P14416 whole entry): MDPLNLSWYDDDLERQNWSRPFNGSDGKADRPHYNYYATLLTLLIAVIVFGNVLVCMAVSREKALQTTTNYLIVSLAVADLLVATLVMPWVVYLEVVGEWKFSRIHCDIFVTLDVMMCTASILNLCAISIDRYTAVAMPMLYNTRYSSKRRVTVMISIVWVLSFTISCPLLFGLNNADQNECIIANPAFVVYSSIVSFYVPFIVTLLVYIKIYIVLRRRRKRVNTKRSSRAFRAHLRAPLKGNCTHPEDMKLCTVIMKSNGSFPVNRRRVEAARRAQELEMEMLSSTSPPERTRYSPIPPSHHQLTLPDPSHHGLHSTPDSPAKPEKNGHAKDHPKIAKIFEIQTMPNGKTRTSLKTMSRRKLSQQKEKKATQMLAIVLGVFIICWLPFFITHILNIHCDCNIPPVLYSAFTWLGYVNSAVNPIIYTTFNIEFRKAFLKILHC
Sequence of 5-hydroxytryptamine receptor 2A (P28223 whole entry): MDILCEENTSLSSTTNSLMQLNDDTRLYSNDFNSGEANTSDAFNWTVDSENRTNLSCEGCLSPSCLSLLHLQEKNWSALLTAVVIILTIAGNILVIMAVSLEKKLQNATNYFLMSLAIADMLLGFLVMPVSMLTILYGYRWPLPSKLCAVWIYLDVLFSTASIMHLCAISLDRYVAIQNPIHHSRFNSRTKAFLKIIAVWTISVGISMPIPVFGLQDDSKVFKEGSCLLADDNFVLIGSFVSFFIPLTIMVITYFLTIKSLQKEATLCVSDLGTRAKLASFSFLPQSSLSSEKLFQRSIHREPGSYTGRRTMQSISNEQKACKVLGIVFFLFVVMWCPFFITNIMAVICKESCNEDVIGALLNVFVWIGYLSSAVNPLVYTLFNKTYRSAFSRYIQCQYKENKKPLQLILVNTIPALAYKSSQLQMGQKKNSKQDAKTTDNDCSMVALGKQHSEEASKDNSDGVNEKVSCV
Sequence of D(1B) dopamine receptor (P21918 whole entry): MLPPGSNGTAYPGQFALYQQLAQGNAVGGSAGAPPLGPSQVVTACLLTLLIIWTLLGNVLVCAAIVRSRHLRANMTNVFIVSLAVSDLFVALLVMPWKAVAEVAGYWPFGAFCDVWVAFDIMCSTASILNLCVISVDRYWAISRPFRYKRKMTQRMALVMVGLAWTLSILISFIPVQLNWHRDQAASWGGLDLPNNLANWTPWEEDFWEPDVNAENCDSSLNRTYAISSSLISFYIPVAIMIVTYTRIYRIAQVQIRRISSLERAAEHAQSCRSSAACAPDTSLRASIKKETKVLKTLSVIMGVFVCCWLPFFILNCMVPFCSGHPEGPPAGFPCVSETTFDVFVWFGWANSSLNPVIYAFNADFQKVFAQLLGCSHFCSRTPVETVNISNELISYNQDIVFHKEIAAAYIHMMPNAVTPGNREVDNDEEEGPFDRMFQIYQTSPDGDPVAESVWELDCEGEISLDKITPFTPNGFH

pKi [1]	pKi (D(1B) dopamine receptor)	inhibition (Histamine H3 receptor [2])	inhibition [3]	pKi (D(4) dopamine receptor [4])	inhibition [5]	pEC50 (D(4) dopamine receptor [6])	inhibition at […], 10 µM [7]	inhibition at […], 10 µM (D2 dopamine receptor)	pKi [8]	pKi (Histamine H3 receptor [9])	inhibition [10]	pKi [11]	SMILES
5.85	5.52	< 50%	< 50%	6.14	< 50%	6.44							COc1ccccc1N1CCN(CCCSc2nnc(-c3ccccc3)n2C)CC1
							< 50%	< 50%	6.29	6.29	< 50%	6.03	COc1ccccc1N1CCC2(CCN(CCCSc3nnc(-c4ccccc4)n3C)CC2)CC1
